In brackets after ≈: the same amount, converted by molar mass. Activity calls are given as the source filed them. The rule behind the calls is not given here.
Tests used:
Cryptococcus neoformans [1] = experiment: Antimicrobial activity against Cryptococcus neoformans ATCC 90122 after 24 hrs by broth microdilution assay in presence of 25% human serum; type: functional; conditions: ATCC 90112, 24 h, in the assay text read “ATCC 90112” for “ATCC 90122”
How it was run: (§1)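 For yeasts, NCCLS broth microdilution was run in medium supplemented with 25% heat-inactivated, filter-sterilized normal human serum. Compounds were reconstituted in sterile DMSO and diluted in medium just before the assay. MIC was the lowest concentration giving optically clear wells.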

Candida albicans [2] = experiment: Antimicrobial activity against Candida albicans ATCC 90028 after 48 hrs by broth microdilution assay in presence of 25% human serum; type: functional; conditions: ATCC 90028, 48 h; how it was run: as §1
Staphylococcus aureus [3] = experiment: Antimicrobial activity against Staphylococcus aureus ATCC 29213 after 24 hrs by broth microdilution assay in presence of 25% human serum; type: functional; conditions: ATCC 29213, 24 h
How it was run: (§2)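 Bacteria were tested by NCCLS broth microdilution in medium containing 25% heat-inactivated, filter-sterilized normal human serum. Compounds were dissolved in sterile DMSO and diluted in medium immediately before use. MIC was the lowest concentration with no visible growth (optically clear). Assays were repeated on separate days.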

Streptococcus pneumoniae [4] = experiment: Antimicrobial activity against Streptococcus pneumoniae ATCC 6303 after 24 hrs by broth microdilution assay in presence of 25% human serum; type: functional; conditions: ATCC 6303, 24 h; how it was run: as §2
Enterococcus faecalis [5] = experiment: Antimicrobial activity against Enterococcus faecalis ATCC 29212 after 24 hrs by broth microdilution assay in presence of 25% human serum; type: functional; conditions: ATCC 29212, 24 h; how it was run: as §2
Micrococcus luteus [6] = experiment: Antimicrobial activity against Micrococcus luteus Presque Isle 456 after 24 hrs by broth microdilution assay in presence of 25% human serum; type: functional; how it was run: as §2
Escherichia coli [7] = experiment: Antimicrobial activity against Escherichia coli ATCC 25922 after 24 hrs by broth microdilution assay in presence of 25% human serum; type: functional; conditions: ATCC 25922, 24 h; how it was run: as §2
Enterobacter cloacae [8] = experiment: Antimicrobial activity against Enterobacter cloacae ATCC 13047 after 24 hrs by broth microdilution assay in presence of 25% human serum; type: functional; conditions: ATCC 13047, 24 h; how it was run: as §2
[9] = system: Stenotrophomonas maltophilia; experiment: Antimicrobial activity against Stenotrophomonas maltophilia ATCC 13637 after 24 hrs by broth microdilution assay in presence of 25% human serum; type: functional; conditions: ATCC 13637, 24 h; how it was run: as §2
Neisseria gonorrhoeae [10] = experiment: Antimicrobial activity against Neisseria gonorrhoeae ATCC 49226 after 24 hrs by broth microdilution assay in presence of 25% human serum; type: functional; conditions: ATCC 49226, 24 h; how it was run: as §2
Cryptococcus neoformans [11] = experiment: Antimicrobial activity against fluconazole-resistant Cryptococcus neoformans after 48 hrs by broth microdilution assay in presence of 25% human serum; type: functional
Nakaseomyces glabratus = experiment: Antimicrobial activity against Candida glabrata after 48 hrs by broth microdilution assay in presence of 25% human serum; type: functional; how it was run: as §1
Staphylococcus aureus [12] = experiment: Antimicrobial activity against methicillin-resistant Staphylococcus aureus after 24 hrs by broth microdilution assay in presence of 25% human serum; type: functional
How it was run: as §2, with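 “Bacterial” for “Bacteria were tested by”, “microdilution run” for “microdilution”, “with” for “containing”, “taken up” for “dissolved”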

[13] = system: Staphylococcus epidermidis; experiment: Antimicrobial activity against Staphylococcus epidermidis ATCC 49461 after 24 hrs by broth microdilution assay in presence of 25% human serum; type: functional; conditions: ATCC 49461, 24 h; how it was run: as §2
Streptococcus pneumoniae [14] = experiment: Antimicrobial activity against penicillin-resistant Streptococcus pneumoniae after 24 hrs by broth microdilution assay in presence of 25% human serum; type: functional
How it was run: as §2, with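 “Bacterial” for “Bacteria were tested by”, “microdilution run” for “microdilution”, “with” for “containing”, “taken up” for “dissolved”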

Streptococcus pyogenes = experiment: Antimicrobial activity against penicillin-resistant Streptococcus pyogenes after 24 hrs by broth microdilution assay in presence of 25% human serum; type: functional
How it was run: as §2, with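 “Bacterial” for “Bacteria were tested by”, “microdilution run” for “microdilution”, “with” for “containing”, “taken up” for “dissolved”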

Enterococcus faecium = experiment: Antimicrobial activity against vancomycin-resistant Enterococcus faecium after 24 hrs by broth microdilution assay in presence of 25% human serum; type: functional
How it was run: as §2, with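 “Bacterial” for “Bacteria were tested by”, “microdilution run” for “microdilution”, “with” for “containing”, “taken up” for “dissolved”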

Rhodococcus sp. = experiment: Antimicrobial activity against Rhodococcus sp. after 24 hrs by broth microdilution assay in presence of 25% human serum; type: functional; conditions: Rhodococcus sp. (in: high G+C Gram-positive bacteria); how it was run: as §2
MCF7 = experiment: Cytotoxicity against human MCF7 cells after 48 hrs by SRB assay; type: functional; conditions: MCF7, 48 h
P388 = experiment: Cytotoxicity against mouse P388 cells; type: functional; conditions: read-out: ED50 (the source's name)
BXPC-3 = experiment: Cytotoxicity against human BxPC3 cells after 48 hrs by SRB assay; type: functional; conditions: BXPC-3, 48 h
SF-268 = experiment: Cytotoxicity against human SF268 cells after 48 hrs by SRB assay; type: functional; conditions: SF-268, 48 h
NCI-H460 = experiment: Cytotoxicity against human NCI-H460 cells after 48 hrs by SRB assay; type: functional; conditions: NCI-H460, 48 h
KM-20L2 = experiment: Cytotoxicity against human KM20L2 cells after 48 hrs by SRB assay; type: functional; conditions: KM-20L2, 48 h
DU-145 = experiment: Cytotoxicity against human DU145 cells after 48 hrs by SRB assay; type: functional; conditions: DU-145, 48 h
Cryptococcus neoformans [15] = experiment: Antimicrobial activity against Cryptococcus neoformans ATCC 90122 after 24 hrs by broth microdilution assay; type: functional; conditions: ATCC 90112, 24 h, in the assay text read “ATCC 90112” for “ATCC 90122”
How it was run: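 Yeasts were tested by NCCLS broth microdilution. Compounds were dissolved in a small volume of sterile DMSO and diluted in the appropriate medium immediately before testing. MIC was the lowest concentration inhibiting all visible growth (optically clear). Assays were repeated on separate days.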

Candida albicans [16] = experiment: Antimicrobial activity against Candida albicans ATCC 90028 at 64 ug/mL after 48 hrs by broth microdilution assay; type: functional, organism-based
Staphylococcus aureus [17] = experiment: Antimicrobial activity against Staphylococcus aureus ATCC 29213 after 24 hrs by broth microdilution assay; type: functional; conditions: ATCC 29213, 24 h
How it was run: (§3)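 Bacterial MICs were determined by NCCLS broth microdilution. Compounds were dissolved in a small volume of sterile DMSO and diluted in the appropriate medium just before testing. MIC was the lowest concentration giving no visible growth (optically clear). Assays were repeated on separate days.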

Streptococcus pneumoniae [18] = experiment: Antimicrobial activity against Streptococcus pneumoniae ATCC 6303 after 24 hrs by broth microdilution assay; type: functional; conditions: ATCC 6303, 24 h; how it was run: as §3
Enterococcus faecalis [19] = experiment: Antimicrobial activity against Enterococcus faecalis ATCC 29212 after 24 hrs by broth microdilution assay; type: functional; conditions: ATCC 29212, 24 h; how it was run: as §3
Micrococcus luteus [20] = experiment: Antimicrobial activity against Micrococcus luteus Presque Isle 456 after 24 hrs by broth microdilution assay; type: functional; how it was run: as §3
Escherichia coli [21] = experiment: Antimicrobial activity against Escherichia coli ATCC 25922 at 64 ug/mL after 24 hrs by broth microdilution assay; type: functional, organism-based
Enterobacter cloacae [22] = experiment: Antimicrobial activity against Enterobacter cloacae ATCC 13047 at 64 ug/mL after 24 hrs by broth microdilution assay; type: functional, organism-based
[23] = system: Stenotrophomonas maltophilia; experiment: Antimicrobial activity against Stenotrophomonas maltophilia ATCC 13637 at 64 ug/mL after 24 hrs by broth microdilution assay; type: functional, organism-based
Neisseria gonorrhoeae [24] = experiment: Antimicrobial activity against Neisseria gonorrhoeae ATCC 49226 at 64 ug/mL after 24 hrs by broth microdilution assay; type: functional; conditions: ATCC 49226, 24 h

CC(C)O[C@@H]1C[C@H]2C(C)(C)CCC[C@]2(C)c2ccc(O)c(C(C)C)c2O1 [NOOTKASTATIN 2]
MIC (Cryptococcus neoformans [1]): > 64 µg/mL
MIC (Candida albicans [2]): > 64 µg/mL
MIC (Staphylococcus aureus [3]): > 64 µg/mL
MIC (Streptococcus pneumoniae [4]): > 64 µg/mL
MIC (Enterococcus faecalis [5]): > 64 µg/mL
MIC (Micrococcus luteus [6]): > 64 µg/mL
MIC (Escherichia coli [7]): > 64 µg/mL
MIC (Enterobacter cloacae [8]): > 64 µg/mL
MIC [9]: > 64 µg/mL
MIC (Neisseria gonorrhoeae [10]): > 64 µg/mL
MIC (Cryptococcus neoformans [11]): > 64 µg/mL
MIC (Nakaseomyces glabratus): > 64 µg/mL
MIC (Staphylococcus aureus [12]): > 64 µg/mL
MIC [13]: > 64 µg/mL
MIC (Streptococcus pneumoniae [14]): > 64 µg/mL
MIC (Streptococcus pyogenes): > 64 µg/mL
MIC (Enterococcus faecium): > 64 µg/mL
MIC (Rhodococcus sp.): > 64 µg/mL
GI50 (MCF7): 2.3 µg/mL (≈ 6.38 µM)
EC50 (P388): 5.8 µg/mL (≈ 16.1 µM)
GI50 (BXPC-3): 1.8 µg/mL (≈ 4.99 µM)
GI50 (SF-268): 2 µg/mL (≈ 5.55 µM)
GI50 (NCI-H460): 2 µg/mL (≈ 5.55 µM)
GI50 (KM-20L2): 2.4 µg/mL (≈ 6.66 µM)
GI50 (DU-145): 2.2 µg/mL (≈ 6.1 µM)
MIC (Cryptococcus neoformans [15]): 64 µg/mL (≈ 178 µM)
Activity (Candida albicans [16]): inactive
MBC (Staphylococcus aureus [17]): 8 µg/mL (≈ 22.2 µM)
MIC (Staphylococcus aureus [17]): 4 µg/mL (≈ 11.1 µM)
MBC (Streptococcus pneumoniae [18]): 64 µg/mL (≈ 178 µM)
MIC (Streptococcus pneumoniae [18]): 64 µg/mL (≈ 178 µM)
MBC (Enterococcus faecalis [19]): 32 µg/mL (≈ 88.8 µM)
MIC (Enterococcus faecalis [19]): 2 µg/mL (≈ 5.55 µM)
MBC (Micrococcus luteus [20]): 16 µg/mL (≈ 44.4 µM)
MIC (Micrococcus luteus [20]): 1 µg/mL (≈ 2.77 µM)
Activity (Escherichia coli [21]): inactive
Activity (Enterobacter cloacae [22]): inactive
Activity [23]: inactive
MBC (Neisseria gonorrhoeae [24]): 2 µg/mL (≈ 5.55 µM)
MIC (Neisseria gonorrhoeae [24]): 2 µg/mL (≈ 5.55 µM)
